Sampled rows, rich in hits. Any-hit rate of the full collection: about 1.5%.
Casp6 inh: caspase-6 (human) enzyme inhibition | P55212 | purified caspase-6, Z-VEID-R110 cleavage fluorescence | inhibition, % at 12.5 µM | 0.53% of 350,000 active;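 active means mean inhibition across replicates at least about 35%, with every replicate also reaching that limit, limit read from the data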
DNMT1 inh: DNMT1 (human) enzyme inhibition; DNMT1 molecular beacon, Hinp1I cleavage, fluorescence; 0.83% of 360,000 active; inhibition (reported as % activation of signal), % at 10 µM; AID 588458
Target sequence (P26358 504-1616 limits assumed): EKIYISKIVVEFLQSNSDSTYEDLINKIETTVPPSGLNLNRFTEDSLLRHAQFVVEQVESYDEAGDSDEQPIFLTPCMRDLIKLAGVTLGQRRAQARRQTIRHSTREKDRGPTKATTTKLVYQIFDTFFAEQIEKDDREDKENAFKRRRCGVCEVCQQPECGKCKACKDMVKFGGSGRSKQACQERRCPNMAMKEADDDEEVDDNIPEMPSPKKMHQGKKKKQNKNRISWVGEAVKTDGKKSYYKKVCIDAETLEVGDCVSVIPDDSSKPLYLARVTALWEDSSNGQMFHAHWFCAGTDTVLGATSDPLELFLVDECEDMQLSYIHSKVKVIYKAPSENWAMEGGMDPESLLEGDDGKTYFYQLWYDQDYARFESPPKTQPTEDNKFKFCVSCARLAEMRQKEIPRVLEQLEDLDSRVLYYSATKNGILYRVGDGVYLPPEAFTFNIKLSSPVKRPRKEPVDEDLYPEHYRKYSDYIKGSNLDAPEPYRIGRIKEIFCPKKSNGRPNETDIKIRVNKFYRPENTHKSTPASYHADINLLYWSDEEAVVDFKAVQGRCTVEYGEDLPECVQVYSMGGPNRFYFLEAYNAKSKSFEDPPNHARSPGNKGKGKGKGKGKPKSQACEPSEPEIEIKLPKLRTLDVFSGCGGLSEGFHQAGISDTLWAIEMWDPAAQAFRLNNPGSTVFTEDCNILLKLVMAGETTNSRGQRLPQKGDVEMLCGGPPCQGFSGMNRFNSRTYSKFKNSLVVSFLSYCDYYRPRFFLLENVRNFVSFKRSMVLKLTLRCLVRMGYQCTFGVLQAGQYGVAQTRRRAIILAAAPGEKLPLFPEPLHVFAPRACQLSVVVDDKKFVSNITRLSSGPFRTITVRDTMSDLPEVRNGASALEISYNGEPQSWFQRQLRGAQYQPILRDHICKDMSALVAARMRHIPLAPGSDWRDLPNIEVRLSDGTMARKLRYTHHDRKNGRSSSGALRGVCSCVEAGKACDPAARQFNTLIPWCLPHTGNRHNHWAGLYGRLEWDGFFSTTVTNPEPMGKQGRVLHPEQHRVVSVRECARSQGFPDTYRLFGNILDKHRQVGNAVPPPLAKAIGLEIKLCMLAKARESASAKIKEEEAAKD
NS3 helicase inh: HCV NS3 helicase inhibition | NS3 helicase DNA unwinding, Cy5 molecular beacon fluorescence | inhibition, % at 10.9 µM | 0.56% of 290,000 active;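 active means inhibition above the mean of all tested compounds plus 3 SD, set per campaign, cut at about 35% in these data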
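assay system = NS3 helicase fragment of HCV | buffer or medium = MOPS pH 6.5, MgCl2, DTT, Tween20, BSA | timing = 60 min unwinding reaction at 25 °C after ATP addition | signal = Cy5 beacon fluorescence read at start and 1 h | read-out basis = % inhibition of unwinding | control set = low DMSO, high thioflavine S at 110 µM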
NSD2 inh: blocks human histone methyltransferase NSD2; AID 743445; 0.54% of 310,000 active; O96028; inhibition, % at 12.5 µM; NSD2 peptide methylation, AlphaScreen, 120 min
NS3 hel confirm: HCV NS3 helicase inhibition, confirmation assay; shares compounds with NS3 helicase inh; inhibition, % at 10.9 µM; AID 1943; 31% of 1,600 active; NS3 helicase DNA unwinding, Cy5 molecular beacon fluorescence;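 active means inhibition above the mean of all tested compounds plus 3 SD, cutoff set per campaign, cut at about 36% in these data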
FID counter trip: displaces DNA intercalator in HCV helicase counter-screen | shares compounds with NS3 helicase inh | DNA fluorescent intercalator displacement, fluorescence | inhibition, % at 7.9 µM | 4% of 1,600 active | AID 1945; in the data active means inhibition above about 37%;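 further: higher means more displacement of ethidium bromide from the DNA hairpin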
DNA FID DR: displaces fluorescent intercalator from DNA, HCV helicase counter-screen; shares compounds with NS3 helicase inh; fluorescent intercalator displacement from DNA, fluorescence; IC50, µM; 120 tested, under 10 active; call rule not given here
Of the large screens only hits and unclear results are named; the others gave an inactive call (follow-up assays come after a bar, where shown). Unless noted, no stated cut-off is given here; in the data, active means inhibition above about 50%; inactive means the rest.

O=C(O)c1ccc(-c2ccc(/C=c3/sc4nc5ccccc5n4c3=O)o2)cc1Cl	Casp6 inh 58, DNMT1 inh 106, NS3 helicase inh 63 (no result: NSD2 inh) | NS3 hel confirm 60 | FID counter trip inactive
C[C@@H]1CN([C@@H](C)CO)C(=O)c2cc(NC(=O)CCC(F)(F)F)ccc2O[C@@H](C)CCCCO[C@@H]1CN(C)S(=O)(=O)c1ccccc1	none (no result: DNMT1 inh, NS3 helicase inh, NSD2 inh)
Cc1ccccc1S(=O)(=O)N1C[C@@H]2[C@H](c3ccccc31)[C@@H](CO)N2C(=O)CC1CC1	none (no result: DNMT1 inh, NS3 helicase inh, NSD2 inh)
CC[C@@H](C)[C@H](NC(=O)Cc1c(C)c2cc3c(C)c(C)oc3c(C)c2oc1=O)C(=O)O	NS3 helicase inh 49 | NS3 hel confirm 75 | FID counter trip inactive
O=C(Cc1ccc(Br)cc1)N1CCN(C(=O)c2ccco2)CC1	NS3 helicase inh 38 | NS3 hel confirm inactive | FID counter trip inactive
CN(C)CCCNC(=O)C[C@@H]1CC[C@@H](NS(=O)(=O)c2ccc(F)cc2)[C@@H](CO)O1	none (no result: DNMT1 inh, NS3 helicase inh, NSD2 inh)
CC1CCc2c(sc3nc(SCC(=O)O)n(-c4ccccc4)c(=O)c23)C1 (stereo not drawn)	NS3 helicase inh 37 | NS3 hel confirm inactive | FID counter trip inactive
Cc1cc(-c2cc(C)c(N)cc2C)c(C)cc1N	none (no result: NS3 helicase inh)
Cc1nn(Cc2ccccc2)c(Cl)c1/C=C/C(=O)OCC(=O)N(C)C1CCS(=O)(=O)C1 (stereo not drawn)	NS3 helicase inh 46 | NS3 hel confirm inactive | FID counter trip inactive
COc1ccc(/C=C2\SC(=S)N(C(Cc3ccccc3)C(=O)O)C2=O)cc1 (stereo not drawn)	none
C[C@H](CO)N1C[C@H](C)[C@H](CN(C)S(=O)(=O)c2ccc(Cl)cc2)OCCCC[C@H](C)Oc2ccc(NS(C)(=O)=O)cc2C1=O	none (no result: DNMT1 inh, NS3 helicase inh, NSD2 inh)
CC(C)NC(=O)N(C)C[C@H]1Oc2ccc(NC(=O)Nc3cccc4ccccc34)cc2C(=O)N([C@@H](C)CO)C[C@H]1C	none (no result: DNMT1 inh, NS3 helicase inh, NSD2 inh)
CCCNC(=O)[C@@H]1[C@@H](CO)[C@@H]2Cn3c(ccc(-c4ccccc4OC)c3=O)[C@@H]2N1CC	none (no result: DNMT1 inh, NS3 helicase inh, NSD2 inh)
CCn1c(CNC(=O)c2cccs2)n[nH]c1=S	none (no result: NSD2 inh)
COc1ccc(OC)c(/C=C/c2ccc3cccc(O)c3n2)c1	NS3 helicase inh 60 | NS3 hel confirm inactive | FID counter trip inactive
Cc1ccc2c(nc3s/c(=C\c4ccc(-c5ccccc5C(=O)O)o4)c(=O)n32)c1C	DNMT1 inh 63, NS3 helicase inh 44 | NS3 hel confirm 65 | FID counter trip 50
CCCN1C[C@H](C)[C@@H](OC)CN(C)C(=O)c2ccc(NC(=O)c3ccccc3F)cc2OC[C@@H]1C	none (no result: DNMT1 inh, NS3 helicase inh, NSD2 inh)
COCC(=O)Nc1ccc2c(c1)[C@@H]1C[C@H](CC(=O)NC3CCCCC3)O[C@H](CO)[C@@H]1O2	none (no result: DNMT1 inh, NS3 helicase inh, NSD2 inh)
Cc1ccc(Cn2cc(CCC(=O)O)c3ccccc32)cc1	NS3 helicase inh 49 | NS3 hel confirm inactive | FID counter trip inactive
COc1cc(C2C(C(=O)c3cccs3)=C(O)C(=O)N2c2cc(C)on2)ccc1O (stereo not drawn)	NS3 helicase inh 45 | NS3 hel confirm inactive | FID counter trip 37
CCOc1ccc(N2C(=O)CC(Sc3nc(CC(C)C)ccc3C#N)C2=O)cc1 (stereo not drawn)	NS3 helicase inh 39 | NS3 hel confirm 65 | FID counter trip inactive
Nn1c(Cc2cccc3ccccc23)nnc1SCc1ccc(Cl)c(Cl)c1	none
O=C1c2cccc(OCC(=O)N3CCCc4ccccc43)c2CCN1Cc1cccnc1	none
CCCCCOc1ccc(C2C(C(=O)c3ccc(C)o3)=C(O)C(=O)N2c2cc(C)on2)cc1 (stereo not drawn)	Casp6 inh 39, NS3 helicase inh 63 | NS3 hel confirm 162 | FID counter trip inactive | DNA FID DR inactive
COc1cccc(C#Cc2cnc3c(c2)C(=O)N([C@H](C)CO)C[C@H](C)[C@H](CN(C)C(=O)C2CCC2)O3)c1	none (no result: DNMT1 inh, NS3 helicase inh, NSD2 inh)
Cc1ccc(S(=O)(=O)N2CC[C@H]3[C@@H](CO)N(C)c4ccc(-c5cccc(C#N)c5)cc4[C@H]32)cc1	none (no result: DNMT1 inh, NS3 helicase inh, NSD2 inh)
Cc1ccccc1S(=O)(=O)N1CCCCN2[C@@H](CO)[C@H](c3ccc(-c4ccccc4)cc3)[C@@H]2C1	none (no result: DNMT1 inh, NS3 helicase inh, NSD2 inh)
CNc1ccc(Br)cc(C(=O)/C=C/c2cccc(Cl)c2Cl)c1=O	NS3 helicase inh 37 | NS3 hel confirm 68 | FID counter trip inactive | DNA FID DR inactive
O=C(NNC(=O)c1cc2cc(Br)ccc2oc1=O)c1ccc(O)cc1	none (no result: NSD2 inh)
CCN(CC)CC(O)c1cccn1-c1ccc(CNC(=O)NC(C)C)cc1 (stereo not drawn)	NS3 helicase inh 39 | NS3 hel confirm inactive | FID counter trip inactive
C[C@@H]1CN([C@@H](C)CO)C(=O)Cc2cc(NS(=O)(=O)c3ccc(Cl)cc3)ccc2O[C@@H]1CN(C)S(=O)(=O)c1cn(C)cn1	none (no result: DNMT1 inh, NS3 helicase inh, NSD2 inh)
c1ccc(Nc2c(-c3ccco3)nc3ccccn23)cc1	none (no result: Casp6 inh)
COCCn1c(-c2ccc(OC)cc2)cnc1SCC(=O)Nc1cccc2ccccc12	NS3 helicase inh 47 (no result: Casp6 inh) | NS3 hel confirm inactive | FID counter trip inactive
CC(C)OC(=O)/C(=C/c1ccco1)c1ccccc1	NS3 helicase inh 61 | NS3 hel confirm inactive | FID counter trip inactive
Cc1cc(C(C)C)n2c(nc3ccccc32)c1C#N	none (no result: Casp6 inh, DNMT1 inh, NSD2 inh)
O=C(Nc1cccc(S(=O)(=O)N2CCCCCC2)c1)c1ccc2c(c1)OCO2	none
CC[C@@H](C)[C@H](NC(=O)Cc1c(C)c2cc3c(C)coc3c(C)c2oc1=O)C(=O)O	none
COc1cc(/C=N/NC(=O)[C@H](Cc2c[nH]c3ccccc23)NC(=O)OCC(C)C)cc([N+](=O)[O-])c1O	NS3 helicase inh 50 | NS3 hel confirm 59 | FID counter trip inactive
O=C1CC(Nc2ccc(N3CCOCC3)cc2)C(=O)N1c1cccc(C(F)(F)F)c1 (stereo not drawn)	NS3 helicase inh 48 (no result: Casp6 inh, NSD2 inh) | NS3 hel confirm inactive | FID counter trip inactive
C[C@@H]1CCCCO[C@H](CN(C)C(=O)Nc2ccc(F)cc2)[C@@H](C)CN([C@@H](C)CO)C(=O)c2cc(NC(=O)CCCN(C)C)ccc2O1	none (no result: DNMT1 inh, NS3 helicase inh, NSD2 inh)
CN(C)c1ccc(N/C=C/C(=O)C(C)(C)C)cc1	NS3 helicase inh 48 (no result: Casp6 inh) | NS3 hel confirm inactive | FID counter trip inactive
C=CCn1c(N)c(C(=O)OC(C)(C)C)c2nc3ccccc3nc21	none (no result: Casp6 inh)
Cc1cc(C)c(C(=O)CSc2nnc(-c3ccccc3Br)o2)cc1C	NS3 helicase inh 39 (no result: Casp6 inh) | NS3 hel confirm inactive | FID counter trip inactive
CC(C)(C)c1ccc(C(=O)Nc2nnc(Cc3c[nH]c4ccccc34)s2)cc1	none (no result: Casp6 inh)
C[C@@H]1CCCCO[C@H](CN(C)C(=O)Nc2ccccc2)[C@@H](C)CN([C@H](C)CO)C(=O)c2cc(NC(=O)c3ccccc3)ccc2O1	none (no result: DNMT1 inh, NS3 helicase inh, NSD2 inh)
Cc1ccc(/C=C/C(=O)Nc2cccc(S(=O)(=O)N3CCOCC3)c2)o1	NS3 helicase inh 48 | NS3 hel confirm inactive | FID counter trip inactive
O=c1c(C=Nc2cccc(C(F)(F)F)c2)c[nH]n1-c1cccc(Cl)n1	none (no result: Casp6 inh)
